Results gathered from unrelated publications.
Protocols differ between the studies behind these lines.
Cyp2e1: Cytochrome P450 2E1 (Cyp2e1, Rattus norvegicus, UniProt P05182)

SMILES	target or system	assay	system	conditions	endpoint	value
NC(=O)c1c(NC(=O)c2cnn3c(C(F)(F)F)cc(-c4ccccc4)nc23)sc2c1CCCC2	Calu-3	cell growth or viability, MTT		48 h	CC50	> 125 µM
N=c1c2c(-c3ccccc3)c(-c3ccccc3)n(Cc3ccccc3)c2ncn1[C@H]1CC[C@H](O)CC1			female minipig, plasma	intravenous, 0.25 mg/kg, single dose	clearance	0.6 mL/min/kg
Cc1ncc2n1-c1ccc(Cl)cc1C(c1ccccc1F)=NC2		metabolic stability	male rat, liver microsomes	1 µM	microsomal CLint	> 250 µL/min/mg
OCCCCO	Cyp2e1	enzyme activity, inhibitor	Fischer 344 rat, liver microsomes	25 mM, 30 min	activity vs control	17%
CCCCCn1cc(C(=O)Nc2cccc3ccccc23)c2ccccc21		metabolic stability	Sprague-Dawley rat, liver microsomes	1 µM, pH 7.4	microsomal CLint	310 µL/min/mg
COc1ccnc(C(=O)N[C@H]2COC(=O)[C@H](Cc3ccccc3)[C@@H](OC(=O)C(C)C)[C@H](C)OC2=O)c1OCOC(=O)C(C)C			rat	topical	LD50	> 5000 mg/kg
O=C(O)C(F)(F)C(F)(F)C(F)(F)C(F)(F)C(F)(F)C(F)(F)C(F)(F)F	Solute carrier organic anion transporter family member 1B3 (SLCO1B3, Homo sapiens, UniProt Q9NPD5)	transporter uptake, substrate	CHO	1 min, pH 7.4	Km	91.6 µM
O=c1c(O[C@@H]2O[C@H](CO)[C@@H](O)[C@H](O)[C@H]2O)c(-c2ccc(O)cc2)oc2cc(O)cc(O)c12	MCF7	cell growth or viability, WST-1			IC50	15.7 µM
CC(C)(C)NC(=O)N[C@H](C(=O)N1C[C@H]2[C@@H]([C@H]1C(=O)NC(CC1CCC1)C(=O)C(N)=O)C2(C)C)C(C)(C)C (stereo partly shown)	Calu-3	cell growth or viability, MTT		48 h	CC50	> 250 µM
CCN(CC)CCNC(=O)c1c(C)[nH]c(/C=C2\C(=O)Nc3ccc(F)cc32)c1C	Calu-3	cell growth or viability, resazurin			CC50	45.7 µM
CCCCCn1nc(C(=O)Nc2cccc3ccccc23)c2ccccc21		metabolic stability	Sprague-Dawley rat, liver microsomes	1 µM, pH 7.4	microsomal CLint	430 µL/min/mg
C=CC(=O)Nc1cccc(-c2snc3cc(-c4ccc(N)c(OC)c4)cnc23)c1	Calu-3	cell growth or viability, resazurin			CC50	> 60 µM
C=CC1CO1 (stereo not shown)	Cyp2e1	enzyme activity, inhibitor	rat, liver microsomes		Ki	24 µM
